Experimental findings from ChEMBL document CHEMBL3785023, “Development and Pharmacological Characterization of Selective Blockers of 2-Arachidonoyl Glycerol Degradation with Efficacy in Rodent Models of Multiple Sclerosis and Pain” (J Med Chem, 2016) are described below.

Calls of active or inactive are those of the source.

Data set [1] concerns Mus musculus. Kind of data set: Reduction of disease index score in myelin oligodendrocyte glycoprotein (35 to 55)-induced C57BL/6J mouse experimental autoimmune encephalomyelitis model of multiple sclerosis at 3 mg/kg, ip dosed on day 6 postimmunization up to 21 day postimmunization measured from day 8 postimmunization. It is filed as functional, organism-based. An outline of the steps: (§1)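 Female C57BL/6J mice immunized with MOG35-55 were randomly assigned to groups. They received 3 mg/kg i.p. daily from 6 days post-immunization up to 21±1 d.p.i. AM251 or AM630, 1 mg/kg i.p., was given 10 min before each dose for 14 days. Clinical score was recorded daily and as cumulative score, reported as mean ± SEM. Group sizes were 4–9 mice.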

Data set [2] concerns Mus musculus. Description: Reduction of disease index score in myelin oligodendrocyte glycoprotein (35 to 55)-induced C57BL/6J mouse experimental autoimmune encephalomyelitis model of multiple sclerosis at 3 mg/kg, ip administered post CB1 antagonist/inverse agonist AM251 addition dosed on day 6 postimmunization up to 21 day postimmunization measured from day 12 postimmunization. It is filed as functional, organism-based. A digest of the protocol:
as §1

Data set [3] concerns Mus musculus. Kind of data set: Analgesic activity in CD-1 mouse model of oxaliplatin-induced neuropathic pain assessed as reversal of lowering of threshold to cold stimuli at 10 mg/kg, po coadministered with oxaliplatin for 14 days measured 24 hrs post last dose by cold plate test. It is filed as functional, organism-based.
Data set [4] in a line: Selectivity ratio of IC50 for human recombinant C-terminal His-tagged FAAH expressed in sf21 cells to IC50 for recombinant C-terminal His6-tagged human MAGL expressed in Escherichia coli. An outline of the steps: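 Ratio of IC50 values from two radiometric assays, each read by scintillation counting of the aqueous phase after CHCl3/MeOH 1:1 extraction. MGL assay: 10,000xg cytosolic fraction of human recombinant MGL (0.05 µg/sample), 50 mM Tris-HCl pH 7.0, 37 °C, 20 min, 2-arachidonoyl-[3H]-glycerol. FAAH assay: human recombinant FAAH (2 µg/sample), pH 9.5, 37 °C, 30 min, [14C]-anandamide. Means of three experiments.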

The target of data set [5] is T1, Monoacylglycerol lipase ABHD6 (Rattus norvegicus) (UniProt Q5XI64).
T1 sequence (whole entry): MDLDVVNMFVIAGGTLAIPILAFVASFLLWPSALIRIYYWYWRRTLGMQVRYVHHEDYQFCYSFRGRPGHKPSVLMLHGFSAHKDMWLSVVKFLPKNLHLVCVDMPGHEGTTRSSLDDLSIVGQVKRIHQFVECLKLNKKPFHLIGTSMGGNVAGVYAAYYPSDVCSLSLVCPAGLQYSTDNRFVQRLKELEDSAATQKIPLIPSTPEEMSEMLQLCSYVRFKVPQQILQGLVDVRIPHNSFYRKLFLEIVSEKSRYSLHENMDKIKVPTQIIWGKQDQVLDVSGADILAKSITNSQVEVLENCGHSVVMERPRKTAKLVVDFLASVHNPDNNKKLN
Description: Inhibition of ABHD6 in rat brain membranes up to 500 nM preincubated for 20 mins followed by fluorophosphonate-rhodamine addition measured after 30 mins by competitive affinity based proteomic profiling assay. It is filed as cell membranes. The note with it: Membrane. An outline of the steps: (§2)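 Rat brain membranes (1 mg/mL) preincubated with 1–1000 nM inhibitor or DMSO for 20 min at 37 °C. FP-rhodamine then added and incubated a further 30 min at 37 °C. Samples run on SDS-PAGE and serine hydrolase bands quantified by in-gel fluorescence.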

The test system of data set [6] is Heart. Description: Cardiotoxicity in Langendorff-perfused Sprague-Dawley rat heart assessed as time duration of cardiac cycle length at 1 uM by ECG analysis (reference value: 238.38 +/- 9.23 milliseconds). It is filed as toxicity, tissue-based.
In data set [7] the test system is Heart. Kind of data set: Cardiotoxicity in Langendorff-perfused Sprague-Dawley rat heart assessed as atrioventricular conduction time at 0.001 uM by ECG analysis (reference value: 45.62 +/- 4.49 milliseconds). It is filed as toxicity, tissue-based.
Data set [8] concerns Heart. Kind of data set: Cardiotoxicity in Langendorff-perfused Sprague-Dawley rat heart assessed as corrected time duration of action potential at 0.1 uM by ECG analysis (reference value: 155.26 +/- 2.96 milliseconds). It is filed as toxicity, tissue-based.
Data set [9] relates to Mus musculus. Description: In vivo inhibition of MAGL in CD-1 mouse assessed as 2-AG level in spinal cord at 0.3 mg/kg, ip coadministered with formalin by LC-MS analysis (reference value: 3.8 +/- 0.4 pmol/g). It is filed as functional.
The target in data set [10] is T2, Monoglyceride lipase (Rattus norvegicus, UniProt Q8R431).
T2 sequence (Q8R431 whole entry): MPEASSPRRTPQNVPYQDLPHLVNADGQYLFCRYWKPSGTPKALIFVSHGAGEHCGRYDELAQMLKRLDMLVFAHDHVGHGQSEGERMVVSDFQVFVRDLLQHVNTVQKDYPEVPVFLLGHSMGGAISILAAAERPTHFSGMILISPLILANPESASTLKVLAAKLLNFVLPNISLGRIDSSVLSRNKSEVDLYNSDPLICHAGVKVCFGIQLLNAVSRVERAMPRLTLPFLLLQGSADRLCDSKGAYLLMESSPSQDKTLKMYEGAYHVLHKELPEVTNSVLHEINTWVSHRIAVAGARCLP
Kind of data set: Inhibition of MAGL in rat brain membranes preincubated for 20 mins followed by fluorophosphonate-rhodamine addition measured after 30 mins by competitive affinity based proteomic profiling assay. It is filed as cell membranes, Membrane. A digest of the protocol:
as §2

In data set [11] the test system is Salmonella typhimurium. Description: Mutagenicity in Salmonella typhimurium TA98 assessed as increase in number of colonies at 1 uM by Ames test. It is filed as toxicity, organism-based. The conditions noted are these: salmonella enterica subsp. enterica serovar typhimurium. Background: The Ames test detects mutagens through reverse mutation in bacteria.
Data set [12] in a line: Apparent permeability from luminal to abluminal side in human endothelial cells cocultured with pericytes at 100 uM after 20 to 60 mins by LC-UV analysis. It is filed as ADME, cell-based, Endothelial cell. An outline of the steps:
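Human BBB model: endothelial cells derived from hematopoietic stem cells, cocultured 6 days with pericytes. Compound (100 µM in Ringer + Hepes) added luminally together with Lucifer yellow as an integrity marker. Incubated 20, 40 and 60 min at 37 °C; abluminal compound measured by LC-UV. Papp = J/(A·C0).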

As for `O=C1[C@H](c2ccc(F)cc2)[C@@H](c2ccc3c(c2)OCO3)N1C1CCN(C(=O)n2cncn2)CC1` (racemic) [listing 1 of 2 here], the outcome in data set [1] and in data set [3] was Active. Further, the result in data set [2] was inactive. Besides, the Ratio IC50 in data set [4] was determined as 389. Moreover, the inhibition result in data set [5] was “inactive”.

What is called IC50 is the concentration at which inhibition is half-maximal. As usually defined, the Papp is the rate of passage across a membrane or cell layer, normalised by area and donor concentration. Regarding `O=C1[C@H](c2ccc(F)cc2)[C@@H](c2ccc3c(c2)OCO3)N1C1CCN(C(=O)n2cncn2)CC1` (racemic) [listing 2 of 2 here], the Time turned out to be 235.48 ms in [6], 46.03 ms in data set [7] and 154.6 ms in data set [8]. Also, the Activity is given as 6.6 pmol/g in data set [9] and “Non-toxic” in [11]. The IC50 in data set [10] came out at 10 nM. For the same molecule, in [12], the Papp at 100 µM came out at 47 ×10⁻⁶ cm/s.
